In ChEMBL document CHEMBL1221219, “Selective blockade of 2-arachidonoylglycerol hydrolysis produces cannabinoid behavioral effects” (Nat Chem Biol, 2009) one finds inhibition, Activity and inhibition in vivo data, which are given here for one compound.

By inhibition in vivo is commonly meant the share of the control response that was lost under treatment.

The target in test [1] is T1, Diacylglycerol lipase-beta (Homo sapiens) (UniProt Q8NCG7).
T1 sequence (whole entry): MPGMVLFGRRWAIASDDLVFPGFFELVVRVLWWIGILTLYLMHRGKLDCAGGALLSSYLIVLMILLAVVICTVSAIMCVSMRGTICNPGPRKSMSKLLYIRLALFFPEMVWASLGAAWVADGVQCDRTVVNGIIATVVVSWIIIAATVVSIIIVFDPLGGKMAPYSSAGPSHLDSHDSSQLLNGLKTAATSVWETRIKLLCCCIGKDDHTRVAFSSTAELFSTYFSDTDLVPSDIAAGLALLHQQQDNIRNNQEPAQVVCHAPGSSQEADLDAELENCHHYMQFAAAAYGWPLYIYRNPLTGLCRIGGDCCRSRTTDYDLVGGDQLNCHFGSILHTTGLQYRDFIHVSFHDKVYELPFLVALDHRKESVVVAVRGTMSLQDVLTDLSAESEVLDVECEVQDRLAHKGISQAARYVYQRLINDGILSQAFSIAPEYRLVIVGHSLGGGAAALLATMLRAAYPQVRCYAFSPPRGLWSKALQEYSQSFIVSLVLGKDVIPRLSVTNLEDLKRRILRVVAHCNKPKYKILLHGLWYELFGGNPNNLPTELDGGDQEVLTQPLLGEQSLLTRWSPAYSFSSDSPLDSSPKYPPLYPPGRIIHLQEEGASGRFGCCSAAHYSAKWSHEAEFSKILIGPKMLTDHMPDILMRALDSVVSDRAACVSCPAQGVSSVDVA
Description: Inhibition of recombinant DAGLbeta expressed in HEK293 cells assessed as hydrolysis of 1-stearoyl-2-arachidonoyl-glycerol to 2-AG at 25 uM after 30 mins by LC-MS method. It is filed as cell-based.

The test system of test [2] is Mus musculus. Description: Inhibition of FAAH in C57B1/6J mouse brain membrane at 16 mg/kg, ip after 4 hrs by competitive activity-based protein profiling-MudPIT method. It is filed as functional, organism-based. Also noted: dose 16 mg/kg. In a few lines: (§1)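 After i.p. dosing in 4:1 PEG300:Tween80, male C57Bl/6J mice were killed at 4 h. Brain membrane proteomes from treated and vehicle mice were labelled with FP-biotin. Labelled proteins were enriched on avidin, digested on-bead with trypsin and analysed by multidimensional LC-MS. Proteins were identified by SEQUEST, and dosed samples were compared with vehicle.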

Test [3] relates to Mus musculus. Description: Change in mono-oleoylglycerol levels in intraperitoneally dosed C57B1/6J mouse brain by LC-MS. It counts as functional, organism-based. In a few lines: (§2)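 Male C57Bl/6J mice given 4, 8, 16 or 40 mg kg^-1 i.p. in 4:1 PEG300:Tween80 at 4 μl g^-1, or vehicle, and killed after 4 h. Whole-brain lipids were quantified by LC-MS.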
Test [4] deals with Mus musculus. Kind of test: Inhibition of DPP9 in C57B1/6J mouse brain membrane at 16 mg/kg, ip after 4 hrs by competitive activity-based protein profiling-MudPIT method. It is filed as functional, organism-based. Also noted: dose 16 mg/kg. In a few lines: (§3)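 Mice were dosed 16 mg kg^-1 i.p. or vehicle and killed at 4 h. Brain membrane proteomes were labelled with FP-biotin, avidin-enriched, trypsin-digested on bead, analysed by multidimensional LC-MS and identified by SEQUEST.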

Test [5] deals with Mus musculus. Kind of test: Inhibition of FAM108A1 in C57B1/6J mouse brain membrane at 16 mg/kg, ip after 4 hrs by competitive activity-based protein profiling-MudPIT method. It counts as functional, organism-based. Also on record: dose 16 mg/kg. Put shortly: as §1
The test system of test [6] is Mus musculus. Description: Antinociceptive activity against formalin-induced pain in C57B1/6J mouse assessed as paw lifting or licking during late phase (20-40 mins) at 40 m/kg, po administered 2 hrs before formalin challenge. It counts as functional, organism-based.
For test [7], the system named is Mus musculus. Description: Inhibition of MAGL in C57B1/6J mouse brain membrane assessed as inhibition of 2-AG hydrolysis activity at 16 mg/kg, ip upto 24 hrs by competitive activity-based protein profiling method relative to control. It is filed as functional. As to conditions: route intraperitoneal. In a few lines:
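Male C57Bl/6J mice dosed i.p. in 4:1 v/v PEG300:Tween80, with vehicle controls; killed at set times (0.5-24 h, or 4 h). Brain membrane 2-AG hydrolysis measured by LC-MS substrate assay, and brain 2-AG measured by lipid LC-MS, relative to vehicle.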

Test [8] relates to Mus musculus. Description: Effect on interstitial level of AEA in C57B1/6 mouse nucleus accumbens at 10 mg/kg, ip by following neuronal depolarization by microdialysis. It is filed as functional, organism-based. Also noted: dose 10 mg/kg. Put shortly:
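In vivo microdialysis from nucleus accumbens of C57Bl/6 mice after 10 mg kg^-1 i.p. Drug was given 1 h before neuronal depolarization, and interstitial AEA and 2-AG were measured in the dialysate.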

In test [9] the test system is Mus musculus. Description: Induction of hypothermia in C57B1/6J mouse at 16 mg/kg, ip pretreated with rimonabant. It is filed as functional, organism-based. Also on record: dose 16 mg/kg. Put shortly:
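Male C57Bl/6J mice, 6-8 weeks, 20-26 g, given 16 mg kg^-1 i.p. in 4:1 v/v PEG300:Tween80 at 4 μl g^-1; vehicle controls received PEG300:Tween80 alone. Cannabinoid effects were scored in the tetrad test.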

Test [10] relates to Mus musculus. Kind of test: Change in free fatty acid level in C57B1/6J mouse brain at 16 mg/kg, ip by LC-MS. Also on record: dose 16 mg/kg. It is filed as functional, organism-based. Put shortly:
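Mice received 16 mg kg^-1 i.p. in 4:1 PEG300:Tween80 and were killed at 0.5, 1, 2, 4, 8 and 24 h. Brain lipids, including N-acylethanolamines, MAGs, free fatty acids and arachidonic acid, were measured by LC-MS.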

Test [11] has as its system Mus musculus. Kind of test: Antinociceptive activity against formalin-induced pain in C57B1/6J mouse assessed as paw lifting or licking during late phase (20-40 mins) at 40 m/kg, po administered 2 hrs before formalin challenge pretreated with rimonabant. It counts as functional, organism-based.
Test [12] relates to Mus musculus. Description: Inhibition of PRCP in C57B1/6J mouse brain membrane at 16 mg/kg, ip after 4 hrs by competitive activity-based protein profiling-MudPIT method. It is filed as functional, organism-based. Also noted: dose 16 mg/kg. Put shortly: as §1
Test [13] relates to Mus musculus. Description: Inhibition of NTE-like in C57B1/6J mouse brain membrane at 16 mg/kg, ip after 4 hrs by competitive activity-based protein profiling-MudPIT method. It is filed as functional, organism-based. Also noted: dose 16 mg/kg. Put shortly: as §1
In test [14] the test system is Mus musculus. Description: Inhibition of ABHD10 in C57B1/6J mouse brain membrane at 16 mg/kg, ip after 4 hrs by competitive activity-based protein profiling-MudPIT method. Also on record: dose 16 mg/kg. It counts as functional, organism-based. In a few lines: as §3
For test [15], the system named is Mus musculus. Description: Change in arachidonic acid levels in intraperitoneally dosed C57B1/6J mouse brain by LC-MS. It counts as functional, organism-based. Put shortly:
as §2

The subject of test [16] is Mus musculus. Description: Inhibition of CES31 in C57B1/6J mouse brain membrane at 16 mg/kg, ip after 4 hrs by competitive activity-based protein profiling-MudPIT method. Also noted: dose 16 mg/kg. It is filed as functional, organism-based. In a few lines:
as §3

Active and inactive are the calls of the source. The calls are words filed in the database; no cut-off is given here. A value given as a limit tells only on which side of the number the result lay.

With `O=C(Oc1ccc([N+](=O)[O-])cc1)N1CCC(C(O)(c2ccc3c(c2)OCO3)c2ccc3c(c2)OCO3)CC1`, the inhibition entry in test [1], in [2], in test [4], in test [5], in [12] and in test [13] was “inactive” in each case. Also, the inhibition entry in [14] and in test [16] was “inactive” throughout. Further, the outcome in test [3], in test [8], in test [9], in [10], in [11] and in test [15] was inactive. In addition, in test [6], the outcome was Active. Besides, in test [7], the inhibition in vivo at 16 mg/kg was > 80%.
